The results in this text go back to ChEMBL document CHEMBL4024769, “Synthesis and Investigation of Photophysical and Biological Properties of Novel S-Containing Bacteriopurpurinimides” (J Med Chem, 2017).

The nature of series [1]: Phototoxicity against mouse S37 cells implanted in F1 mouse assessed as tumor growth inhibition at 2.5 mg/kg, iv preincubated for 30 mins with subsequent 150 J/cm2 irradiation measured on day 15 post irradiation relative to control. The class given is functional. Particulars: S37, light or radiation study, read-out: TGI. An outline of the steps: (§1)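 S37 sarcoma mice treated on day 7 of tumor growth with compound iv; tumors 140–160 mm3 beforehand, droperidol 0.25 mg ip as anesthetic. LED irradiation at 800 ± 21 nm, 100 mW/cm2, 150 J/cm2, given 15 or 30 min after dosing. Controls got iv 0.9% NaCl. Volume = d1×d2×d3×0.52; TGI = […]×100%.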

Series [2] in a line: Phototoxicity against mouse S37 cells implanted in F1 mouse assessed as tumor growth inhibition at 2.5 mg/kg, iv preincubated for 15 mins with subsequent 150 J/cm2 irradiation measured on day 8 post irradiation relative to control. The class given is functional. Conditions: S37, light or radiation study, read-out: TGI. In a few lines:
as §1

Series [3] is described as follows: Drug distribution in mouse S37 cell cytoplasmic vesicles at 1 uM for 4 hrs by laser scanning confocal microscopic analysis. The format is ADME. In a few lines:
(§2)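 Mouse sarcoma S37 cells exposed to 1 μM photosensitizer for 4 h, then imaged by laser scanning confocal microscopy with a 63×/1.46 oil objective. Excitation 543 nm at 10 μW; emission collected above 655 nm on an APD detector. Intracellular localization judged against transmitted-light images.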

Series [4] can be described thus: Drug uptake in kidney tumor of F1 mouse implanted with mouse S37 cells assessed as normalized fluorescence at 2.5 mg/kg, iv measured up to 24 hrs post injection in presence of He-Ne laser radiation by local fluorescence spectroscopic analysis. The format is ADME, organism-based. Conditions: in vivo. An outline of the steps:
(§3)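 Single iv dose of 2.5 mg/kg given to F1 mice bearing S37 sarcoma. Skin, muscle, liver, kidney, spleen and tumor taken from three animals each at 0.25, 0.5, 2, 4 and 24 h and read ex vivo by contact local fluorescence spectroscopy. He–Ne 632.8 nm excitation; 640–900 nm integral normalized to backscattered laser signal (FN).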

Series [5] is described as follows: Phototoxicity against mouse S37 cells implanted in F1 mouse assessed as tumor growth inhibition at 2.5 mg/kg, iv preincubated for 30 mins with subsequent 150 J/cm2 irradiation measured on day 11 post irradiation relative to control. The class given is functional. Particulars: S37, light or radiation study, read-out: TGI. An outline of the steps: as §1
The nature of series [6]: Phototoxicity against mouse S37 cells implanted in F1 mouse assessed as tumor growth inhibition at 2.5 mg/kg, iv preincubated for 30 mins with subsequent 150 J/cm2 irradiation measured on day 20 post irradiation relative to control. The format is functional. Particulars: S37, light or radiation study, read-out: TGI. In a few lines:
as §1

Series [7] in a line: Drug distribution in mouse S37 cell cytoplasm at 1 uM for 4 hrs by laser scanning confocal microscopic analysis. The format is ADME. In a few lines: as §2
Series [8] can be described thus: Phototoxicity against mouse S37 cells implanted in F1 mouse assessed as tumor growth inhibition at 2.5 mg/kg, iv preincubated for 30 mins with subsequent 150 J/cm2 irradiation measured on day 8 post irradiation relative to control. The class given is functional. Conditions: S37, light or radiation study, read-out: TGI. In a few lines: as §1
A short description of series [9]: Drug distribution in mouse S37 cell nuclear membrane at 1 uM for 4 hrs by laser scanning confocal microscopic analysis. The format is ADME. An outline of the steps:
as §2

The nature of series [10]: Drug distribution in mouse S37 cell cytoplasmic vesicles at 1 uM for 4 hrs by microspectroscopy. The class given is ADME.
Series [11] in a line: Dark toxicity against mouse S37 cells assessed as cell growth inhibition up to 15 uM after 24 hrs by MTT assay. The class given is cell-based. Particulars: s37, 24 h. In a few lines:
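S37 mouse sarcoma cells in DMEM with 2 mM L-glutamine and 10% FBS, 37 °C, 5% CO2. Compound added 24 h after plating and kept without irradiation for 24 h in the dark. Survival scored visually and by MTT colorimetry.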

Series [12] in a line: Phototoxicity against mouse S37 cells implanted in F1 mouse assessed as tumor growth inhibition at 2.5 mg/kg, iv preincubated for 30 mins with subsequent 150 J/cm2 irradiation measured on day 18 post irradiation relative to control. The format is functional. Particulars: S37, light or radiation study, read-out: TGI. In a few lines: as §1
In series [13] the test system is Mus musculus. In words: Toxicity in F1 mouse implanted with mouse S37 cells at 2.5 mg/kg, iv preincubated for 15 to 30 mins with subsequent 150 J/cm2 irradiation measured up to 16 days post irradiation. The format is organism-based. Conditions: in vivo, 384 h. An outline of the steps:
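F1 mice bearing S37 sarcoma (140−160 mm3) were treated on day 7 of tumour growth with 2.5 or 5.0 mg/kg iv; controls received iv 0.9% NaCl. Animals were anaesthetised with droperidol 0.25 mg/animal ip. LED irradiation (800 ± 21 nm, 100 mW/cm2, 150 J/cm2) followed 15 or 30 min after dosing. Tumour volume was calculated as d1×d2×d3×0.52, with TGI computed versus controls. Tumour-free animals were followed for 90 d.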

The nature of series [14]: Drug uptake in spleen tumor of F1 mouse implanted with mouse S37 cells assessed as normalized fluorescence at 2.5 mg/kg, iv measured up to 24 hrs post injection in presence of He-Ne laser radiation by local fluorescence spectroscopic analysis. The format is ADME, organism-based. Conditions: in vivo. In a few lines: as §3
A short description of series [15]: Drug uptake in skin tumor of F1 mouse implanted with mouse S37 cells assessed as normalized fluorescence at 2.5 mg/kg, iv measured up to 24 hrs in presence of He-Ne laser radiation by local fluorescence spectroscopic analysis. The format is ADME, organism-based. Conditions: in vivo. In a few lines:
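S37 sarcoma-bearing immunocompetent F1 mice (18−22 g) given PS 2.5 mg/kg iv. Animals sacrificed at 0.25, 0.5, 2, 4 and 24 h, with three animals per time point. Skin, tumor and organ samples were read ex vivo by contact local fluorescence spectroscopy under He−Ne 632.8 nm excitation. Integrated 640−900 nm emission was normalized to the backscattered laser signal to give FN.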

The nature of series [16]: Drug uptake in tumor of F1 mouse implanted with mouse S37 cells at 2.5 mg/kg, iv measured after 24 hrs in presence of He-Ne laser radiation by local fluorescence spectroscopic analysis. The class given is ADME, organism-based, Neoplasm. Particulars: in vivo. An outline of the steps:
as §3

Series [17] in a line: Drug uptake in liver tumor of F1 mouse implanted with mouse S37 cells assessed as normalized fluorescence at 2.5 mg/kg, iv measured up to 24 hrs post injection in presence of He-Ne laser radiation by local fluorescence spectroscopic analysis. The class given is ADME, organism-based. Particulars: in vivo. An outline of the steps: as §3
The nature of series [18]: Drug uptake in tumor of F1 mouse implanted with mouse S37 cells at 2.5 mg/kg, iv measured after 2 hrs in presence of He-Ne laser radiation by local fluorescence spectroscopic analysis. The class given is ADME, organism-based, Neoplasm. Conditions: in vivo. An outline of the steps:
as §3

A short description of series [19]: Drug distribution in mouse S37 cell membrane at 1 uM for 4 hrs by laser scanning confocal microscopic analysis. The class given is ADME, cell-based. In a few lines: as §2
The test system of series [20] is Sarcoma M1. In words: Phototoxicity against rat Sarcoma M1 cells implanted in rat assessed as deposition of fragments of proliferated tumor parenchyma at 2.5 mg/kg, ip administered as single dose on day 11 post inoculation followed by 300 J/cm2 irradiation after 2.5 to 3 hrs measured on day 2 post photodynamic therapy. The class given is functional, organism-based.

Series [21] can be described thus: Phototoxicity against rat Sarcoma M1 cells implanted in rat assessed as volume of PCNA-positive cells in tumor parenchyma at 2.5 mg/kg, ip administered as single dose on day 11 after inoculation followed by 300 J/cm2 irradiation after 2.5 to 3 hrs measured on day 12 post photodynamic therapy (reference value: 72 +/- 5%). The format is functional. An outline of the steps: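 Rats with M1 sarcoma implanted subcutaneously in the left thigh were randomized on day 10, 25 per group. Single ip dose of 2.5 mg/kg on day 11; laser irradiation 2.5–3 h later at 810 nm, 0.51 W/cm2, 300 J/cm2, 10 min over a 1.5 cm field. Five rats sampled per time point for H&E histology, PCNA immunohistochemistry (1:200) and tumor volume. Untreated controls; Student's test, p < 0.05.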

The source made the active and inactive calls. The calls are words filed in the database; no cut-off is given here.

Turning to `CCCO/N=C(\C)c1c(C)c2cc3nc(c4c5[nH]c(cc6nc(cc1[nH]2)[C@H](C)[C@H]6CC)c(C)c5C(=O)N(OCCC)C4=O)[C@@H](CCC(=O)OC)[C@@H]3C`, the inhibition in vivo at 2.5 mg/kg came to 81.5% in series [1]; 100% in series [2]; 88.6% in series [5]; 65.9% in series [6]; 100% in [8]; 77.1% in [12]. Moreover, the Drug uptake result is given as “Active” in series [3]; “Active” in [4]; “Not Active” in [7]; “Not Active” in series [9]; “Active” in series [10]; “Active” in series [14]. Besides, the Drug uptake result in series [16] was “Not Active”; in series [17] it was “Active”; in [18], “Active”; in [19] it was “Not Active”. In addition, the Activity result in series [11] and in series [13] was “Non-Toxic” each time. Also, the Flu intensity in [15] was 2 RU.
For `CCCO/N=C(\C)c1c(C)c2cc3nc(c4c5[nH]c(cc6nc(cc1[nH]2)[C@@H](C)[C@@H]6CC)c(C)c5C(=O)N(OCCC)C4=O)[C@H](CCC(=O)NCCSSCCNC(=O)CC[C@@H]1c2nc(cc4[nH]c(cc5nc(cc6[nH]c7c2C(=O)N(OCCC)C(=O)c7c6C)[C@H](CC)[C@H]5C)c(/C(C)=N/OCCC)c4C)[C@H]1C)[C@H]3C`, the inhibition in vivo at 2.5 mg/kg was found to be 93.9% in series [1]; 97.4% in series [5]; 75.5% in series [6]; 100% in [8]; 88% in [12]. In addition, the Drug uptake entry in [3] was “Active”; in [4] it was “Active”; in [7], “Not Active”; in [9], “Not Active”; in series [10] it was “Active”; in series [14] it was “Active”. In addition, the Drug uptake result in series [16] is given as “Not Active”; in series [17], “Active”; in [18], “Active”; in [19] it was “Not Active”. Further, the outcome in [20] was Active. The Activity in series [21] is 39%; in series [11], “Non-Toxic”; in series [13], “Non-Toxic”. For the same molecule, the Flu intensity in [15] was 2 RU.
